Measurements from different studies.
Lines come from different studies, so protocols differ.
Target: Macrophage-stimulating protein receptor (MST1R, Homo sapiens, UniProt Q04912)

| SMILES | read-out | technique | tested at | remaining binding |
| --- | --- | --- | --- | --- |
| C=CC(=O)N1CCC(C(=O)NCC(=O)N2CCN(c3nc(-c4cnc(N)nc4C(F)F)nc(N4CCOCC4)n3)CC2)CC1 | binding | competition with immobilised ligand | 1 µM | 100% |
| O=C(c1ccc(Nc2ncc(Cl)c(-c3ccc(Cl)s3)n2)cc1)N1CCC(N2CCCC2)CC1 | binding | competition with immobilised ligand | 1 µM | 43% |
| N[C@@H]1CCN(c2nccc(-c3cnn4ncccc34)n2)C1 | binding |  | 1 µM | 100% |
| Cc1cnc(Nc2ccc(C(=O)N3CCC(N4CCCC4)CC3)cc2)nc1-c1cc2ccccc2s1 | binding | competition with immobilised ligand | 1 µM | 83% |
| C[C@@]1(Cc2ccc(C#N)cc2)C(=O)N(c2cc(Cl)cc(Cl)c2)c2ncc(C(=O)NC3(c4nc(C5CCC5)no4)CC3)n21 | cell-free assay | competition with immobilised ligand | 1 µM | 100% |
| F[C@@H]1CCN(c2nccc(-c3cnn4ncccc34)n2)C1 | binding |  | 1 µM | 100% |
| CNC(=O)c1ccc(Nc2ncc(C(F)(F)F)c(NCc3nccnc3N(C)S(C)(=O)=O)n2)cc1 | cell-free assay | competition with immobilised ligand | 0.1 µM | 100% |
| C[C@@H]1CCN(c2nccc(-c3cnn4ncccc34)n2)C1 | binding |  | 1 µM | 100% |
| O=C(c1ccc(Nc2ncc(Cl)c(-c3cc4ccccc4s3)n2)cc1)N1CCC(N2CCCC2)CC1 | binding | competition with immobilised ligand | 1 µM | 56% |
| COc1cnc(Nc2cccc(S(N)(=O)=O)c2)nc1N1CCN(c2ccccc2)CC1 | binding | competition with immobilised ligand | 1 µM | 99% |
| c1cncc(-c2cccc(Nc3nccc(NC4CCCCC4)n3)c2)c1 | binding | competition with immobilised ligand | 10 µM | 78% |
| CN(C)c1nccc(-c2cnn3ncccc23)n1 | binding |  | 1 µM | 100% |
| Cc1nc(N2CC[C@@H](O)C2)ncc1-c1cc(C(F)(F)F)cc2[nH]ncc12 | cell-free assay | competition with immobilised ligand | 1 µM | 100% |
| CNC(=O)[C@@H]1CC[C@@H](n2c(-c3ccc4cnccc4c3)nc3ccc(C(=O)NCc4cccc(C(N)=O)c4)cc32)C1 | binding | competition with immobilised ligand | 1 µM | 87% |
| c1ccc(N2CCN(Cc3nc4ccccc4[nH]3)CC2)nc1 | cell-free assay | competition with immobilised ligand | 1 µM | 100% |
| CN(C)c1nccc(-c2cnc3ncccn23)n1 | binding |  | 1 µM | 98% |
| CNC(=O)Nc1ccc2c(c1)[C@@]1(CC2)OC(=O)N(CC(=O)N(Cc2ccc(F)cc2)[C@@H](C)C(F)(F)F)C1=O | cell-free assay | competition with immobilised ligand | 1 µM | 100% |
| CN(CCCC(F)(F)F)c1nccc(-c2cnn3ncccc23)n1 | binding |  | 1 µM | 100% |
| O=C(Nc1c[nH]nc1C(=O)NC1CCNCC1)c1cc(F)cc(F)c1 | binding | competition with immobilised ligand | 1 µM | 100% |
| CO[C@@H](C)c1c(Nc2ccc([C@@H](N(C)C(=O)C3CCS(=O)(=O)CC3)C(F)(F)F)cc2)cnc2cc(Cl)nn12 | cell-free assay | competition with immobilised ligand | 1 µM | 100% |
| FC(F)(F)Oc1cccc(-c2cnc3ccc(-c4ccncc4)nn23)c1 | cell-free assay | competition with immobilised ligand | 5 µM | 79% |
